Assay [1] deals with HT-29. Nature of the assay: Cell cycle arrest in human HT-29 cells assessed as decrease in cells accumulation in S phase at IC50 concentrations measured after 72 hrs by Propidium iodide staining based FACS cytometry analysis. Set-up: scale not given: the % may be the effect or the level left. Type of assay: functional. An outline of the steps:
(§1)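 Cells were seeded in 24-well plates (5 × 10^4 B16–F10 or 6 × 10^4 HT29 per well) and grown 24 h in DMEM with 10% FCS and 2 mM glutamine at 37 °C, 5% CO2. They were then exposed 72 h at the cancer-line IC50, washed in PBS, trypsinized and taken up in TBS, then in Vindelov buffer (RNase, PI, pH 8). Cells were kept on ice and given extra PI before reading. About 10 × 10^3 cells were read per run by FACS at 488 nm. Three experiments, two replicates each, reported as mean ± SEM.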

Assay [2] deals with B16-F10. Briefly: Induction of mitochondrial membrane potential loss in mouse B16-F10 cells assessed as fluorescence intensity at IC50 concentration measured after 72 hrs by rhodamine 123 staining based FACScan flow cytometry. It is filed as functional, cell-based. The gist of the method: (§2)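 The medium was then renewed with dihydrorhodamine, which oxidizes to Rh123, for 1 h at 37 °C in 5% CO2. Cells were washed and resuspended in PBS, and fluorescence was read by FACScan (excitation 500, emission 536 nm). Three experiments, two replicates each, reported as mean ± SEM.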
A general note: A flow cytometer gives signals particle by particle.

Assay [3] relates to HepG2. Nature of the assay: Induction of apoptosis in human HepG2 cells assessed as necrotic cells at IC50 concentrations measured after 72 hrs by Annexin V-FITC/Propidium iodide staining based FACS cytometry analysis. It is filed as functional. An outline of the steps:
(§3)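 Seeding in 24-well plates was 5 × 10^4 B16–F10, 6 × 10^4 HT29 or 15 × 10^4 Hep G2 per well, followed by 24 h growth. Cells were treated in triplicate for 72 h at the respective IC50. Harvested cells went into HEPES binding buffer (pH 7.4, 140 mM NaCl, 2.5 mM CaCl2), with Annexin V-FITC added for 15 min at room temperature in the dark, then PI just before FACScan. About 10 × 10^3 cells were counted per sample. Results are mean ± SEM, relative to untreated control.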

The subject of assay [4] is B16-F10. Briefly: Cell cycle arrest in mouse B16-F10 cells assessed as decrease in cells accumulation in S phase at IC50 concentrations measured after 72 hrs by Propidium iodide staining based FACS cytometry analysis. Type of assay: functional. Set-up: scale not given: the % may be the effect or the level left. An outline of the steps:
as §1

The subject of assay [5] is HepG2. Nature of the assay: Induction of apoptosis in human HepG2 cells assessed as total apoptosis at IC50 concentrations measured after 72 hrs by Annexin V-FITC/Propidium iodide staining based FACS cytometry analysis. It is filed as functional. An outline of the steps:
as §3

In assay [6] the test system is B16-F10. Briefly: Induction of apoptosis in mouse B16-F10 cells assessed as necrotic cells at IC50 concentrations measured after 72 hrs by Annexin V-FITC/Propidium iodide staining based FACS cytometry analysis. It is filed as functional. An outline of the steps:
as §3

Assay [7] concerns HepG2. Nature of the assay: Induction of mitochondrial membrane potential loss in human HepG2 cells assessed as fluorescence intensity at IC50 concentration measured after 72 hrs by rhodamine 123 staining based FACScan flow cytometry. It is filed as functional, cell-based. The gist of the method:
as §2

Assay [8] relates to HT-29. Nature of the assay: Induction of mitochondrial membrane potential loss in human HT-29 cells assessed as fluorescence intensity at IC50 concentration measured after 72 hrs by rhodamine 123 staining based FACScan flow cytometry. It is filed as functional, cell-based. An outline of the steps:
as §2

Assay [9] has as its system HT-29. Briefly: Induction of apoptosis in human HT-29 cells assessed as necrotic cells at IC50 concentrations measured after 72 hrs by Annexin V-FITC/Propidium iodide staining based FACS cytometry analysis. It is filed as functional. An outline of the steps: as §3
For assay [10], the system named is B16-F10. Briefly: Induction of apoptosis in mouse B16-F10 cells assessed as total apoptosis at IC50 concentrations measured after 72 hrs by Annexin V-FITC/Propidium iodide staining based FACS cytometry analysis. It is filed as functional. The gist of the method:
as §3

Assay [11] has as its system HT-29. Nature of the assay: Induction of apoptosis in human HT-29 cells assessed as total apoptosis at IC50 concentrations measured after 72 hrs by Annexin V-FITC/Propidium iodide staining based FACS cytometry analysis. Type of assay: functional. The gist of the method: as §3
In assay [12] the test system is B16-F10. Nature of the assay: Cell cycle arrest in mouse B16-F10 cells assessed as increase in cells accumulation in G0/G1 phase at IC50 concentrations measured after 72 hrs by Propidium iodide staining based FACS cytometry analysis. It is filed as functional. An outline of the steps: as §1
For assay [13], the system named is HT-29. Briefly: Cell cycle arrest in human HT-29 cells assessed as increase in cells accumulation in G0/G1 phase at IC50 concentrations measured after 72 hrs by Propidium iodide staining based FACS cytometry analysis. It is filed as functional. The gist of the method: as §1

Activity calls are given as the source filed them. The calls are words filed in the database; no cut-off is given here.

For `CC1(C)CC[C@]2(C(=O)NCCCNC(=O)Cc3cc(=O)oc4cc(O)ccc34)CC[C@]3(C)C(=CC[C@@H]4[C@@]5(C)C[C@@H](O)[C@H](O)C(C)(C)[C@@H]5CC[C@]43C)[C@@H]2C1`, the Activity in the assay on HT-29 [1] came to 10%; in the assay with HepG2 [3], 5%; with B16-F10 [4], 10%; in the assay with HepG2 [5], 40%; in the assay with B16-F10 [6] it was 5%; in the assay on HT-29 [9], 5%. Moreover, in the assay with B16-F10 [10], the Activity turned out to be 85%. Also, the result in the assay with B16-F10 [2] and in the assay with HT-29 [8] was inactive. Besides, in the assay with HepG2 [7], the result was Active.
Consider `CC1(C)CC[C@]2(C(=O)O)CC[C@]3(C)C(=CC[C@@H]4[C@@]5(C)C[C@@H](OC(=O)c6cc7ccccc7oc6=O)[C@H](OC(=O)c6cc7ccccc7oc6=O)C(C)(C)[C@@H]5CC[C@]43C)[C@@H]2C1`, for which the Activity in the assay on HT-29 [1] was determined as 10%; in the assay on HT-29 [11], 58%; in the assay on HepG2 [3] it was 5%; with B16-F10 [4] it was 10%; in the assay on HepG2 [5], 40%; with B16-F10 [6] it was 5%. Also, the Activity in the assay on HT-29 [9] stood at 5%. The outcome with B16-F10 [2] and in the assay on HT-29 [8] was inactive. Moreover, the outcome with HepG2 [7] was Active.
Consider `CC1(C)CC[C@]2(C(=O)NCCCNC(=O)/C=C/c3ccc(O)cc3)CC[C@]3(C)C(=CC[C@@H]4[C@@]5(C)C[C@@H](O)[C@H](O)C(C)(C)[C@@H]5CC[C@]43C)[C@@H]2C1`, for which the Activity with HT-29 [1] turned out to be 10%; in the assay with HT-29 [11], 40%; in the assay on HepG2 [3], 5%; in the assay with B16-F10 [4], 10%; with HepG2 [5] it was 76%; with B16-F10 [6] it was 5%. The Activity came to 5% in the assay with HT-29 [9] and 40% in the assay with B16-F10 [10]. The outcome in the assay on B16-F10 [2] and in the assay with HT-29 [8] was inactive. The result with HepG2 [7] was Active.
With `CC1(C)CC[C@]2(C(=O)NCCCNC(=O)c3cc4ccccc4oc3=O)CC[C@]3(C)C(=CC[C@@H]4[C@@]5(C)C[C@@H](O)[C@H](O)C(C)(C)[C@@H]5CC[C@]43C)[C@@H]2C1`, the Activity with HT-29 [1] was 10%; in the assay with HepG2 [3], 5%; with B16-F10 [4], 10%; in the assay with B16-F10 [6], 5%; in the assay on HT-29 [9] it was 5%. In addition, the outcome in the assay with B16-F10 [2], with B16-F10 [12], with HT-29 [13] and with HT-29 [8] was inactive. The result in the assay on HepG2 [7] was Active.

The values above are taken from ChEMBL document CHEMBL4834438, “Synthesis and Biological Activity of Triterpene-Coumarin Conjugates” (J Nat Prod, 2021).
